# An excerpt weighted towards active compounds, which were near 2.2% of everything screened.
# HSP90 inh – HSP90 inhibitors, primary screen, cell lysate, luminescence. Heat shock protein HSP 90 (rabbit reticulocyte lysate; luciferase refolding). Rabbit reticulocyte lysate, luciferase refolding luminescence, 3 h. inhibition, % at 5.6 µM. 290,000 compounds, 0.91% hits. AID 1789, 2009;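 active = inhibition above the screen-wide mean plus 3 SD, computed separately per campaign, cut at about 16% in these data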;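 note: inhibitors lower the luminescence because luciferase stays unfolded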
# TRAIL sens C8 – viability loss with TRAIL in NB7+C8 cells, primary screen, TRAIL sensitizer project, cell-based, ATPlite luminescence; 360,000 compounds, 1% hits; AID 624354, 2012; inhibition (viability loss, TRAIL sensitization), % at 10 µM;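 active = compounds causing at least 50% loss of cell viability in the single-dose screen, relative to plate controls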
# FLuc inh counter – firefly luciferase enzyme inhibitors, primary screen, artefact control for luciferase-based inhibitor screens, biochemical, luminescence, ATPLite | 200,000 compounds, 1.5% hits | 10 min | inhibition, % at 10 µM | AID 1006, 2008 | Luciferin 4-monooxygenase (Photinus pyralis), P08659;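 active = inhibition above about 50% when tested at 10 µM, limit read from the data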
# Target sequence (P08659 whole entry, looked up): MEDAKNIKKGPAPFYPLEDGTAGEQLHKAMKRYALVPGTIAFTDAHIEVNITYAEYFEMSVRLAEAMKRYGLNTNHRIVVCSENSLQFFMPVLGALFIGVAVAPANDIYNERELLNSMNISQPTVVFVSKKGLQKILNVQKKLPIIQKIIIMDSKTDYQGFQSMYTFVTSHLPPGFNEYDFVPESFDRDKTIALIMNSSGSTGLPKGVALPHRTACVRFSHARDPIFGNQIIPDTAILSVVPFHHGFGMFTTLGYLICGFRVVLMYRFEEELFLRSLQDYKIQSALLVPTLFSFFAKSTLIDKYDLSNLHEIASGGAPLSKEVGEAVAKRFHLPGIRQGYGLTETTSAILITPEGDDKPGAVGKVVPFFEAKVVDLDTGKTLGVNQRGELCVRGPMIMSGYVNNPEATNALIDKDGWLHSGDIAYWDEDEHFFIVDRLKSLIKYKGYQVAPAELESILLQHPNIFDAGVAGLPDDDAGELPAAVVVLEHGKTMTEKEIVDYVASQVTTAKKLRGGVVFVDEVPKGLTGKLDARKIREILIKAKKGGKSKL
# FLuc stim CS – FLuc activators, initial screening, artefact control for FLuc-dependent activation tests, biochemical, ATPlite luminescence. Luciferin 4-monooxygenase (Photinus pyralis), P08659. ATPlite luciferase biochemical, 10 min; 0 = ATP-free wells, 1 = DMSO control. activation factor at 10 µM. 200,000 tested, under 10 active;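 active = luciferase activation factor, scaled between plate controls, of at least 2 with compound at 10 µM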
#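 System: luciferase plus luciferin reagent, cell-free; medium: PBS as buffer for the ATP substrate; dosing: test compounds dosed from 2 mM stocks in 100% DMSO; timing: 10 min post-reagent at room temperature; measured by: luminescence measurement of luciferase light output; evaluation: luciferase activation, seen as luminescence increase over controls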
# PPC-1+TRAIL kill – compounds killing PPC-1 cancer cells with TRAIL present, primary screen, TRAIL potentiator project, ATPLite luminescence, uHTS; PPC-1 cells + TRAIL, ATPLite viability luminescence; cell killing (% activity), % at 4 µM or 5 µM; 220,000 compounds, 0.41% hits; AID 1443, 2008;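 active = cell killing above 50% in the first pass at 4 µM, then a duplicate retest at 5 µM averaging 50% or more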
# STAT3 blocker – IL-6 driven STAT3 reporter inhibitors, primary screen, U3A cells, luciferase, luminescence, MLSCN library | IL-6 STAT3-luciferase reporter; host cell line lacks STAT1 | inhibition, % at 5.5 µM | 190,000 compounds, 0.89% hits | AID 862, 2007;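 active = inhibition above the mean inhibition across all screened compounds plus 3 SD, cut at about 44% in these data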
# Numbers stand for hits; i = inactive; nt = not tested or not shown.
SMILES,HSP90 inh,TRAIL sens C8,FLuc inh counter,FLuc stim CS,PPC-1+TRAIL kill,STAT3 blocker
CN(C)CCCN(C(=O)c1ccc(C(=O)c2ccccc2)cc1)c1nc2ccc(F)cc2s1,i,49,nt,nt,nt,nt
O=C(O)/C=C/c1cccc(NC(=O)c2ccccc2)c1,i,i,nt,nt,i,nt
COc1ccc(C=C2OC(=O)C(C(C)=O)=C2O)cc1,nt,84,nt,nt,nt,nt
NS(=O)(=O)c1cc(C(=O)OCC(=O)c2ccc3c(c2)OCCO3)ccc1Cl,i,i,91.8,i,i,i
Cc1ccc2c(c1)COc1c3ccc(C(=O)NCC4CC4)cc3nn1-2,nt,i,nt,nt,i,nt
CC(C)NC(=O)c1onc(CSc2ccc(C(C)C)cc2)c1C(=O)O,i,i,i,i,96.2,i
CC1CC(C)CN(C(=O)COC(=O)c2ccc3ccccc3n2)C1 (configuration not stated),nt,i,nt,nt,nt,nt
O=C(Nc1nc2ccccc2[nH]1)c1ccccc1[N+](=O)[O-],i,i,i,i,i,i
O=C(Nc1ccccc1)c1ccc(S(=O)(=O)N2CCCCC2)cc1,i,i,i,i,i,i
CCCCC(=O)NC(Nc1nc(C2CC2)cs1)(C(=O)OCC)C(F)(F)F (configuration not stated),i,i,i,i,i,i
CCS(=O)(=O)c1ncc(Cl)c(C(=O)Nc2ccc(S(=O)(=O)N3CCCC(C)C3)cc2)n1 (configuration not stated),i,96,nt,nt,nt,nt
CCC(=O)N1CCc2cc(S(=O)(=O)NC(C(=O)NC3CCCc4ccccc43)C(C)C)ccc21 (configuration not stated),i,i,i,i,62,i
Cc1csc(N=Nc2ccc(N(C)C)cc2)[n+]1[O-],nt,81,nt,nt,nt,nt
NC(=O)c1ccccc1NS(=O)(=O)c1cccs1,i,i,i,i,i,i
O=C(/C=C/c1ccc(-c2ccccc2[N+](=O)[O-])o1)c1ccccc1,i,i,i,i,i,i
CCOC(=O)C1CCN(C(=O)COC(=O)CSc2ccccc2C)CC1,nt,i,nt,nt,nt,nt
CCN(CC)C(=O)c1nn(-c2ccccc2)c2c1C1CCC2(C)C1(C)C (configuration not stated),i,51.0,i,i,i,i
CCN(CC(=O)Nc1cc(Cl)ccc1C)c1ncnc2sc(C)c(C)c12,i,i,i,i,i,i
O=C(NCc1ccco1)c1ccc2nc([C@@H]3O[C@H](CO)[C@H](O)[C@H](O)[C@H]3O)[nH]c2c1,nt,i,nt,nt,nt,nt
CCOc1ccc(S(=O)(=O)NC(Cc2c[nH]c3ccccc23)C(=O)O)cc1 (configuration not stated),i,i,nt,nt,nt,nt
CC[C@@H](C)[C@H](CNC)NC[C@@H](Cc1cccc2ccccc12)NCCc1cccc(C(F)(F)F)c1,i,96,nt,nt,nt,nt
CSCC[C@H](NC(=O)C1CCN(S(=O)(=O)c2ccc(C)cc2C)CC1)c1nc2ccccc2[nH]1,nt,i,nt,nt,nt,nt
C/C(=N\NC(=O)c1ccc(F)cc1)c1ccccn1,i,55,nt,nt,nt,nt
O=C(NC(=S)Nc1ccc2c(c1)OCCO2)c1ccccc1,i,i,68,i,i,i
COC(=O)c1ccc(N=NNc2ccc(C(=O)OC)cc2)cc1,16,i,i,i,i,i
SMILES,HSP90 inh,TRAIL sens C8,FLuc inh counter,FLuc stim CS,PPC-1+TRAIL kill,STAT3 blocker
COC(=O)c1cc2c(n1S(=O)(=O)c1ccc(C)cc1)C(=O)C(=O)c1[nH]cc(C(=O)OCc3ccccc3)c1-2,nt,93,nt,nt,nt,nt
O=C(N=Nc1c(O)[nH]c2ccccc12)c1ccco1,i,i,75,i,i,i
CN(C)c1ccc(Sc2ccc3nc(N)nc(N)c3c2)cc1,nt,71,nt,nt,nt,nt
Cc1ccc(C(=O)OCC(=O)c2c[nH]c3ccccc23)cc1S(=O)(=O)N1CCOCC1,nt,i,nt,nt,nt,nt
C#Cc1ccc([C@@H]2C=C(C(=O)Nc3ccccc3)O[C@H](OCC)[C@H]2CCCO)cc1,i,79.5,i,i,i,nt
O=C(CN1C(=O)c2ccccc2S1(=O)=O)c1ccccc1,i,i,i,i,i,65
CCC1=C/C(=C/c2sc3ccccc3[n+]2CC)CC(C)(C)C1,i,nt,i,i,nt,i
C/C(=N\NC(=O)c1cc(C(C)C)[nH]n1)c1ccncc1,i,i,nt,nt,nt,nt
O=C(NCc1cccc(Cl)c1)c1ccc2c(c1)OCCO2,i,i,nt,nt,nt,nt
COCc1nnc(NC(=O)c2cccs2)s1,i,i,i,i,i,i
C(=N\NC1=Nc2cccc3cccc1c23)/c1cccnc1,i,i,60,i,i,i
COc1cc2ccccc2cc1C(=O)OCC(=O)N1CCOCC1,i,i,i,i,i,i
CC(=O)NC(Cc1ccccc1F)C(=O)NC1CCN(C(=O)Nc2ccc(C)cc2)CC1 (configuration not stated),i,i,nt,nt,nt,nt
O=C(Nc1ccc2c(c1)OCO2)c1c[nH]c(=O)n(-c2ccc(F)cc2)c1=O,i,i,nt,nt,nt,nt
COc1ccc2nc(N=Nc3ccc(O)c4ccccc34)sc2c1,i,55,i,i,i,i
Cc1cccc(NC(=O)/C=C/c2cccs2)n1,i,i,65,i,i,i
CCN(CC(=O)NCc1cccs1)C(=O)c1cccc(S(=O)(=O)N(CC)c2ccccc2)c1,nt,i,nt,nt,nt,nt
CC(=O)c1sc(NC(=O)c2cc(=O)c3ccccc3o2)nc1C,i,54.2,83.3,i,i,i
COC(=O)CCC(=O)c1oc2ccc(OC)cc2c1N,i,i,56,i,i,i
Cn1cccc1C(=O)C(=O)Nc1ccc(Cl)cc1,i,i,62,i,i,i
O=C(Nc1ccc2c(c1)OCCO2)NC1CCCCC1,i,54.9,70.9,i,i,i
Cc1cc[n+](-c2nc([O-])n(-c3ccccc3)c2C=O)cc1,i,nt,nt,nt,nt,i
Nc1nnc(-c2cccnc2)s1,i,i,i,i,i,i
